Drawing on ChEMBL document CHEMBL3351498, “Identification of key structural characteristics of Schisandra chinensis lignans involved in P-glycoprotein inhibition” (2014), this text covers Activity and viability for nine compounds.

A short description of assay [1]: Cell cycle arrest in human HL60/MDR cells assessed as accumulation at G2/M phase at 25 uM after 48 hrs by flow cytometry (reference value: 11.3 %). Type of assay: functional, cell-based. The gist of the method:
(§1)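 HL60/MDR cells (about 5 × 10^5 cells/mL) exposed 48 h under standard culture to doxorubicin (0.2 and/or 0.02 μM) or lignan (25 μM) alone; DMSO-treated control. Cells fixed in 70% ethanol 30 min at room temperature, RNase A (17 μg/mL) 37 °C 30 min, PI (3 μg/mL) 10 min dark; DNA content by flow cytometry, FL3 (620 nm), 10 000–20 000 events.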
A general note: In flow cytometry, cells or beads pass a laser one at a time.

The nature of assay [2]: Cell cycle arrest in human HL60/MDR cells assessed as accumulation at S phase at 25 uM after 48 hrs by flow cytometry (reference value: 29.9 %). Type of assay: functional, cell-based. The gist of the method: as §1
A short description of assay [3]: Cell cycle arrest in human HL60/MDR cells assessed as accumulation at G1 phase at 25 uM after 48 hrs by flow cytometry (reference value: 59.0 %). It is filed as functional, cell-based. The method in brief:
as §1

Assay [4] in a line: Potentiation of 0.02 uM doxorubicin-induced cytotoxicity in human HL60/MDR cells assessed as viable cells at 25 uM after 48 hrs by WST assay relative to control. Type of assay: functional.
The nature of assay [5]: Potentiation of 0.2 uM doxorubicin-induced cytotoxicity in human HL60/MDR cells assessed as viable cells at 25 uM after 48 hrs by WST assay relative to control. It is filed as functional.
The nature of assay [6]: Potentiation of 0.6 uM doxorubicin-induced cytotoxicity in human HL60/MDR cells assessed as viable cells at 25 uM after 48 hrs by WST assay relative to control. It is filed as functional.
Assay [7] can be described thus: Cytotoxicity against human HL60/MDR cells assessed as viable cells at 25 uM after 48 hrs by WST assay. Type of assay: functional. The note with it: for viability at 25 µM: Homo sapiens, HL60/MDR, 48 h, read-out: Activity.
A short description of assay [8]: Potentiation of doxorubicin-induced cell cycle arrest in human HL60/MDR cells assessed as accumulation at S phase at 25 uM after 48 hrs by flow cytometry (reference value: 59.0 %). It is filed as functional.
Assay [9] can be described thus: Potentiation of doxorubicin-induced cell cycle arrest in human HL60/MDR cells assessed as accumulation at G2/M phase at 25 uM after 48 hrs by flow cytometry (reference value: 59.0 %). It is filed as functional.
Assay [10] can be described thus: Potentiation of doxorubicin-induced cell cycle arrest in human HL60/MDR cells assessed as accumulation at G1 phase at 25 uM after 48 hrs by flow cytometry (reference value: 59.0 %). It is filed as functional.
Assay [11] in a line: Cell cycle arrest in human HL60/MDR cells assessed as accumulation at G1 phase at 0.02 uM after 48 hrs by flow cytometry (reference value: 59.0 %). Type of assay: functional, cell-based. The gist of the method: as §1
A short description of assay [12]: Cytotoxicity against human HL60/MDR cells assessed as viable cells at 0.2 uM after 48 hrs by WST assay. Particulars: read-out: Activity. It is filed as functional. The gist of the method:
(§2)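 Doxorubicin-resistant HL60/MDR cells seeded at 5 × 10^4 cells/mL and held 48 h at 37 °C with doxorubicin (0.02, 0.2, 0.6 μM) alone or plus modulator (25 μM). WST-1 (1 mM) with 0.2 mM MMPM then added for 4 h; absorbance at 450 nm. Viability given as % of untreated cells; two independent experiments, each in triplicate.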

A short description of assay [13]: Cell cycle arrest in human HL60/MDR cells assessed as accumulation at G2/M phase at 0.02 uM after 48 hrs by flow cytometry (reference value: 11.3 %). It is filed as functional, cell-based. The gist of the method:
as §1

Assay [14] in a line: Cytotoxicity against human HL60/MDR cells assessed as viable cells at 0.6 uM after 48 hrs by WST assay. Particulars: read-out: Activity. It is filed as functional. The method in brief:
as §2

Assay [15] is described as follows: Cell cycle arrest in human HL60/MDR cells assessed as accumulation at S phase at 0.2 uM after 48 hrs by flow cytometry (reference value: 29.9 %). Type of assay: functional, cell-based. The method in brief:
as §1

The nature of assay [16]: Cell cycle arrest in human HL60/MDR cells assessed as accumulation at G2/M phase at 0.2 uM after 48 hrs by flow cytometry (reference value: 11.3 %). It is filed as functional, cell-based. The gist of the method: as §1
The nature of assay [17]: Cell cycle arrest in human HL60/MDR cells assessed as accumulation at G1 phase at 0.2 uM after 48 hrs by flow cytometry (reference value: 59.0 %). It is filed as functional, cell-based. The note with it: in the assay text read “G2/M phase” for “G1 phase”. The gist of the method: as §1
The nature of assay [18]: Cytotoxicity against human HL60/MDR cells assessed as viable cells at 0.02 uM after 48 hrs by WST assay. Type of assay: functional. Particulars: read-out: Activity. The gist of the method: as §2
Assay [19] can be described thus: Cell cycle arrest in human HL60/MDR cells assessed as accumulation at S phase at 0.02 uM after 48 hrs by flow cytometry (reference value: 29.9 %). Type of assay: functional, cell-based. The method in brief: as §1

With `COc1cc2c(c(OC)c1OC)-c1c(cc3c(c1OC)OCO3)C[C@H](C)[C@H](C)C2`, the Activity in assay [1] is 8.8%; in assay [2], 26.4%; in assay [3], 64.8%.

`COc1cc2c(c(OC)c1OC)-c1c(cc3c(c1OC)OCO3)CC(C)C(C)C2` (racemic) [SCHISANDRIN B]: the Activity in [4] was determined as 117%; in [5] it was 41%; in assay [6], 36%. Also, the viability at 25 µM in assay [7] is 88%.

In the case of `COc1cc2c(c(OC)c1OC)-c1c(cc(OC)c(OC)c1OC)C[C@H](C)[C@H](C)C2` (single isomer, unassigned; atropisomer 1) [SCHISANDRIN A], the Activity in [4] stood at 108%; in assay [5], 48%; in assay [6], 39%; in assay [7] it was 144%.

With `COc1cc2c(c(OC)c1OC)-c1c(cc(OC)c(OC)c1OC)C[C@H](C)[C@H](C)C2`, the Activity came out at 12.1% in assay [1], 30.5% in assay [2] and 57.3% in assay [3].

As to `COc1cc2c(c(OC)c1OC)-c1c(cc3c(c1OC)OCO3)C[C@H](C)[C@H](C)C2` [WUWEIZISU B], the Activity is 22.7% in assay [8]; 121% in assay [4]; 42% in [5]; 39% in assay [6]; 128% in [7]; 36.9% in [9]. Further, the Activity in assay [10] was 40.4%.

In the case of `COc1cc2c(c(OC)c1OC)-c1c(cc3c(c1OC)OCO3)C[C@@H](C)[C@@H](C)C2` (single isomer, unassigned; atropisomer 2) [KADSURANIN], the Activity amounted to 100% in [4], 97% in assay [5] and 81% in assay [6]. Moreover, the viability at 25 µM in assay [7] was determined as 106%.

`COc1cc2c(c(OC)c1OC)-c1c(cc(OC)c(OC)c1OC)C[C@H](C)[C@H](C)C2` [SCHISANDRIN A]: the Activity worked out at 10.9% in [8]; 106% in assay [4]; 52% in assay [5]; 43% in assay [6]; 92% in [7]; 67.9% in [9]. Besides, the Activity in [10] amounted to 21.2%.

With `COc1cccc2c1C(=O)c1c(O)c3c(c(O)c1C2=O)C[C@@](O)(C(=O)CO)C[C@@H]3O[C@H]1C[C@H](N)[C@H](O)[C@H](C)O1` [DOXORUBICIN], the Activity amounted to 55.8% in assay [11]; 16% in assay [13]; 11% in [15]; 52% in [16]; 36.9% in assay [17]; 28.3% in assay [19]. Further, in assay [12], the viability at 0.2 µM stood at 83%. Besides, in [14], the viability at 0.6 µM stood at 91%. In addition, the viability at 0.02 µM in assay [18] amounted to 109%.

On to `COc1cc2c(c(OC)c1OC)-c1c(cc3c(c1OC)OCO3)C[C@H](C)[C@H](C)C2` (single isomer, unassigned; atropisomer 1) [WUWEIZISU B], for which the Activity was 94% in [4], 66% in [5], 38% in assay [6] and 102% in [7].
